Assay [1] has as its target PKCη (Homo sapiens, UniProt P24723). Kind of assay: In vitro kinase assay, immunoprecipitated PKC, MBP substrate, γ-[32P]ATP. Conditions: for inhibition of kinase activity of PKCη: even at 10 μΜ peptide, MBP substrate. The assay is classed as biochemical. Put shortly:
(§1)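 Novel PKC isoforms were HA-tagged, expressed in HEK-293T and pulled down with anti-HA beads (100 μg lysate). Reaction 30 min at 32 °C; 32P-MBP read by autoradiography and normalized via HA/MBP immunoblots. Means of three independent experiments.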

Assay [2] deals with PKCδ (Homo sapiens, UniProt Q05655). The description is as above. Format: biochemical. The essentials:
as §1

Assay [3] concerns the target PKCθ (Homo sapiens, UniProt Q04759). The description is as above. Format: biochemical. The essentials:
as §1

The target of assay [4] is T1, PKCε (Homo sapiens, UniProt Q02156).
T1 sequence (Q02156 1-737): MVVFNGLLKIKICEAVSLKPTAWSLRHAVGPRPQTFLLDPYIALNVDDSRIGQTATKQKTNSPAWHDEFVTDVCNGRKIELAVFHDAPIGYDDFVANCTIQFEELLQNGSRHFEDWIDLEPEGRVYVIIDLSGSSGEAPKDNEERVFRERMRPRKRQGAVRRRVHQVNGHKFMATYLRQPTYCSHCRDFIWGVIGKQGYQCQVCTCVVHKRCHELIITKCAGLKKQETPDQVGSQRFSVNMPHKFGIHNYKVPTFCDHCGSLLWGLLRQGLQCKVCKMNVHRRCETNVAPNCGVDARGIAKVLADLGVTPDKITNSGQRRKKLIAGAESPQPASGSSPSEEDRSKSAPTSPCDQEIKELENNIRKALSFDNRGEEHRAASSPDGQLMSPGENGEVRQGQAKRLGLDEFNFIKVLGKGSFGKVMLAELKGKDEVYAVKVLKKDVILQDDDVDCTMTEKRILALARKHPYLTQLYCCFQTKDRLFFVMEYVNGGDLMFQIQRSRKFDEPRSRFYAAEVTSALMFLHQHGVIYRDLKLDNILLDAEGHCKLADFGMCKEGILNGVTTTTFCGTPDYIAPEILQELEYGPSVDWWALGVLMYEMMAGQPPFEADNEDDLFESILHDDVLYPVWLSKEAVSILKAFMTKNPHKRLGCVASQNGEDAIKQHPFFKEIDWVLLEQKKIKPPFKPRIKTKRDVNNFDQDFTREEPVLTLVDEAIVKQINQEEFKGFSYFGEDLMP
Described as above. Format: biochemical. The essentials:
as §1

For assay [5], the system named is PKC-α. Kind of assay: In vitro kinase assay, immunoprecipitated PKC, MBP substrate, γ-[32P]ATP. The assay is classed as biochemical. The conditions noted are these: PMA and CaCl2. The essentials:
(§2)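 HA-tagged classical PKC was overexpressed in HEK-293T, and lysate (100 μg) was immunoprecipitated with immobilized anti-HA. Incubated 30 min, 32 °C. 32P-MBP detected by SDS-PAGE/autoradiography; HA and MBP then immunoblotted and band signals quantified.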

Assay [6] relates to PKC-γ. The description is as above. The assay is classed as biochemical. Conditions: PMA and CaCl2. Put shortly:
as §2

For assay [7], the system named is PKC-ζ. Kind of assay: In vitro kinase assay, immunoprecipitated PKC, MBP substrate, γ-[32P]ATP. The assay is classed as biochemical. The essentials:
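Atypical isoform, HA-tagged and overexpressed in HEK-293T; anti-HA immunoprecipitate from 100 μg lysate. Autoradiography of 32P-MBP after SDS-PAGE, with anti-HA and anti-MBP immunoblots for quantification.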

Assay [8] concerns MCF-7 breast cancer cells. Kind of assay: Cell viability. The conditions noted are these: XTT; peptide concentration 10 μM; three independent experiments. The assay is classed as cell-based, human. The essentials: (§3)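 Cells seeded at 5 × 10^3/well and grown 16 to 24 h. N-terminally myristoylated peptides were added in serum-free medium for 4 h, then serum was replenished for 24 h. XTT absorbance was read and converted to cell number with a per-line standard curve (1.25 to 20 × 10^3 cells plated, assayed after 24 h). At least three repeats, each in triplicate.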

Assay [9] relates to MDA-MB-231 breast cancer cells. Kind of assay: Cell viability. The assay is classed as cell-based, human. The conditions noted are these: XTT; peptide concentration 10 μM; three independent experiments. The essentials:
as §3

Assay [10] deals with U251 MG glioblastoma cancer cells. Kind of assay: Cell viability. The conditions noted are these: XTT; peptide concentration 10 μM; three independent experiments. The assay is classed as cell-based, human. The essentials: as §3
The test system of assay [11] is nontransformed MCF10A cells. Kind of assay: Cell viability. The assay is classed as cell-based, human. Conditions: XTT; peptide concentration 10 μM; three independent experiments. Put shortly:
as §3

Assay [12] concerns MCF-7 cells. Kind of assay: Cell death with etoposide-induced DNA damage. The assay is classed as cell-based, human. Conditions: uPEP2 2 μM followed by etoposide 50 μM for 48 h, means of at least three experiments.
For assay [13], the system named is MCF-7 cells. Kind of assay: Western blot of DNA damage response markers and PKC-η after etoposide. The assay is classed as cell-based, human. The conditions noted are these: peptide 2 μM, etoposide 50 μM. Put shortly: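 MCF-7 treated with peptides (2 μM), then etoposide (50 μM). Lysed 30 min after etoposide addition, then Western blot with specific antibodies for phospho-γ-H2AX, Chk1, Chk2, ATM and ATR; Hsp90 and β-actin as loading controls. A non-myristoylated, cell-impermeant peptide served as control. Three independent experiments.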

The test system of assay [14] is PKC-η (Ser675, Thr655) in MCF-7 cells. Kind of assay: Western blot of PKC-η priming-site phosphorylation. Format: cell-based, human. The conditions noted are these: peptide 10 μM for 4 h, with/without MG132 10 μM, immunoblot.
In assay [15] the test system is MDA-MB-231 tumors. Kind of assay: MDA-MB-231 orthotopic breast cancer xenograft in NSG mice. The assay is classed as in vivo.
The subject of assay [16] is MDA-MB-231 tumors. Kind of assay: MDA-MB-231 orthotopic breast cancer xenograft in NOD-SCID mice. The assay is classed as in vivo. The conditions noted are these: 10 mg/kg intratumor on alternate days; four mice. The essentials: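 Female 6–8-wk-old NOD-SCID mice received 4 × 10^6 MDA-MB-231-Luc cells in 100 μL PBS into the mammary fat pad. At ~100 mm3, mice were randomized to PBS, a non-myristoylated control peptide, or test peptide (10 mg/kg), given intratumorally on alternate days. Caliper measurements three times weekly; V = (W2 × L)/2. Endpoint at ~2,000 mm3.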

Assay [17] deals with PKC-η. Kind of assay: Kinase assay with the peptide as substrate. Format: biochemical. The conditions noted are these: γ-ATP.
For assay [18], the system named is PKC-ε. Kind of assay: Kinase assay with the peptide as substrate. The assay is classed as biochemical. Conditions: γ-ATP.

Experimental findings from paper PMC8501901 (Proceedings of the National Academy of Sciences of the …, 2021) are described below.

Where a SMILES comes first, the peptide text is derived from it. Where no end group is shown, it is not given here. The star is where a group is joined. Myristoyl = CCCCCCCCCCCCCC(=O)*

Sequence of PKCη (P24723 whole entry, canonical isoform): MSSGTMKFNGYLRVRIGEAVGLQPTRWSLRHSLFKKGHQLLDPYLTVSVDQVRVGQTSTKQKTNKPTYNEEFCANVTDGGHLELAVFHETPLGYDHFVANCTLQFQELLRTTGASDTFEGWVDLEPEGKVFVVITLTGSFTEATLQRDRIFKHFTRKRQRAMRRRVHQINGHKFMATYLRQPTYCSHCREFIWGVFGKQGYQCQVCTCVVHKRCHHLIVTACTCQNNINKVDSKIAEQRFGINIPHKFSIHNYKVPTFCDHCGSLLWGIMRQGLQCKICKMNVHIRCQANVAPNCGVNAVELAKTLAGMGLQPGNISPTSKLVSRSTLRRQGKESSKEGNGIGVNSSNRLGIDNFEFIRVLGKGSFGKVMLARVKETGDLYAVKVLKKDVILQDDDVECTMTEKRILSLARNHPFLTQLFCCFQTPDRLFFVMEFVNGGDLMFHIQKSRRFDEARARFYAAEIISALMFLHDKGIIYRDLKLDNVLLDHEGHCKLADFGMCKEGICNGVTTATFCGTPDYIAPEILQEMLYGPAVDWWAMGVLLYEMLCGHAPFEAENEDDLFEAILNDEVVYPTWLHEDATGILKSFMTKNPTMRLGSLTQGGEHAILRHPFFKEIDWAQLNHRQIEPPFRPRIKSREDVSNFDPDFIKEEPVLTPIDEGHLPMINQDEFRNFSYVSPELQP
Sequence of PKCθ (Q04759 whole entry): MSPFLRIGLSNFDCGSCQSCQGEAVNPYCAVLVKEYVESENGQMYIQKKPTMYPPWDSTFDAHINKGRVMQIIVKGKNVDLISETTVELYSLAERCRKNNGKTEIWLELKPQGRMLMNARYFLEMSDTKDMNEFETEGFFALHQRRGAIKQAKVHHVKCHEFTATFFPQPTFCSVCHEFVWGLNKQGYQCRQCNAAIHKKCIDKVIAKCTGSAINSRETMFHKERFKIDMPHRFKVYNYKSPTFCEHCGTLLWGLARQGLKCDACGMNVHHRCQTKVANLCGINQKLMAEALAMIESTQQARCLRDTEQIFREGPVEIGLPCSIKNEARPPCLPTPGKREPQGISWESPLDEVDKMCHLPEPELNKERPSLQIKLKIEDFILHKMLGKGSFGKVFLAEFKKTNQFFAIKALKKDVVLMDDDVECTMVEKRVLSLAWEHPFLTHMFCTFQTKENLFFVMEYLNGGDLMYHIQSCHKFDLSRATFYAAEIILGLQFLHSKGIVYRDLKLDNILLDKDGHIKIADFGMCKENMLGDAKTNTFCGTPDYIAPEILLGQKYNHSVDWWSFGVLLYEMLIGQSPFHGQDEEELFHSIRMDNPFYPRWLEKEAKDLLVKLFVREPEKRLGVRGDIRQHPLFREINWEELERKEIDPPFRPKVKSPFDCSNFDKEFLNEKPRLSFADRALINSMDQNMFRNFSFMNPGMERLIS
Sequence of PKCδ (Q05655 whole entry): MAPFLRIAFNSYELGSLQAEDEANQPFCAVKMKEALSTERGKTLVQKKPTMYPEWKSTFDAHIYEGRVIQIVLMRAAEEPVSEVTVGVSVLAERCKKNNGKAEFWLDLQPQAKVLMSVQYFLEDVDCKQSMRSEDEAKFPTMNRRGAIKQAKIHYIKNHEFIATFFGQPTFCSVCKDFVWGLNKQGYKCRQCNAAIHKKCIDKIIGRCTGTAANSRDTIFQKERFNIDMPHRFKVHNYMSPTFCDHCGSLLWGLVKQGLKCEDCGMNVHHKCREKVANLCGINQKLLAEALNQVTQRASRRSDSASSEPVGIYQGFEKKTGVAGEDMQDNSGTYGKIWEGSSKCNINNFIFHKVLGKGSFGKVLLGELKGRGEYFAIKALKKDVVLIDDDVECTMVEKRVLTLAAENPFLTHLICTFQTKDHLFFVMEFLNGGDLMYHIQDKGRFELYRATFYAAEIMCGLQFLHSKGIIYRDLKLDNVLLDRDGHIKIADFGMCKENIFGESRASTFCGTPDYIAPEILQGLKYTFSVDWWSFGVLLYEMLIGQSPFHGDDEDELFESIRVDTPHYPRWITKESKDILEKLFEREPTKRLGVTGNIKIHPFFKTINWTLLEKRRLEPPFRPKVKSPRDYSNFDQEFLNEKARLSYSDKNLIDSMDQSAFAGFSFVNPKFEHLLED

As for `CCCCCCCCCCCCCC(=O)N[C@@H](CCSC)C(=O)N[C@@H](C)C(=O)N[C@@H](CO)C(=O)N[C@@H](CCCNC(=N)N)C(=O)NCC(=O)N[C@@H](C)C(=O)N[C@@H](CC(C)C)C(=O)N[C@@H](CCCNC(=N)N)C(=O)N[C@@H](CCCNC(=N)N)C(=O)N[C@@H](CS)C(=O)N[C@@H](CC(C)C)C(=O)N[C@@H](CO)C(=O)N1CCC[C@H]1C(=O)NCC(=O)N[C@@H](CC(C)C)C(=O)N1CCC[C@H]1C(=O)N[C@@H](CCCNC(=N)N)C(=O)N[C@@H](CC(C)C)C(=O)N[C@@H](CC(C)C)C(=O)N[C@@H](Cc1c[nH]cn1)C(=O)N[C@@H](CC(C)C)C(=O)N[C@@H](CO)C(=O)N[C@@H](CCCNC(=N)N)C(=O)NCC(=O)N[C@@H](CC(C)C)C(=O)N[C@@H](C)C(N)=O` [uPEP2] (Myristoyl-MASRGALRRCLSPGLPRLLHLSRGLA-NH2), the IC50 in [1], in assay [2], in [3] and in assay [4] was ~2000 nM each time. In addition, the “effect on kinase activity of PKC-α (classical)” value in [5] is reported as “did not affect”. For the same compound, the “effect on kinase activity of PKC-γ (classical)” value in [6] was “did not affect”. In addition, the “effect on kinase activity of PKC-ζ (atypical)” value in [7] was “did not affect”. Further, the “cell viability of MCF-7” value in assay [8] is “reduces cell viability”. Besides, the “cell viability of MDA-MB-231” value in [9] is given as “reduces cell viability”. In assay [10], the “cell viability of U251 MG” value is listed as “reduces cell viability”. In addition, the “cell viability of MCF10A” value in assay [11] is reported as “did not affect”. In addition, the “cell death in the presence of both agents (uPEP2 and etoposide)” value in assay [12] is 95 to 100%. The “PKC-η protein in etoposide-treated cells” value in assay [13] is on record as “enhanced degradation”. Moreover, the “etoposide-promoted phosphorylation of ATM, ATR, Chk1 and Chk2” value in assay [13] (lysis 30 min after etoposide) is recorded as “markedly decreased”. For the same compound, the “phosphorylation of γ-H2AX upon etoposide” value in assay [13] (lysis 30 min after etoposide) was “markedly increased”. Besides, the “phosphorylation of PKC-η priming sites Ser675 and Thr655” value in assay [14] is recorded as “diminished”. In addition, the “breast tumor mass, NSG mice” value in [15] (10 mg/kg intratumor on alternate days, five animals/group) is recorded as “significantly attenuates”. For the same compound, the “growth (volume) of MDA-MB-231 tumors in NSG mice” value in assay [15] (10 mg/kg intratumor on alternate days, five mice/group) is reported as “inhibited the growth”. Also, in [15] (immunoblot of tumor extracts), the “expression levels of classical PKC-α, PKC-γ and atypical PKC-ζ in tumors” value is listed as “not affected”. Further, the “protein levels of novel PKC-η and PKC-ε in tumors” value in assay [15] (immunoblot of tumor extracts, NSG and NOD-SCID mice) is given as “lower protein levels”. For the same compound, in assay [15] (phospho-(Ser) PKC substrate antibody, tumors grown in NSG or NOD-SCID mice), the “phosphorylation of PKC substrates in tumors” value was “lower”. In assay [15] (tumor tissue slides at end of experiment), the “apoptosis in tumors (TUNEL assay)” value is recorded as “increased apoptosis”. Further, in [16], the “growth (volume) of MDA-MB-231 tumors in NOD-SCID mice” value is on record as “inhibited the growth”.

Take “Myr-MASRGS/TLRRCLSPGLPRLLHLSRGLA [uPEP2[A6S]]”: in assay [17], the “phosphorylation of the peptide as substrate of PKC-η” value is reported as “excellent substrate”. For the same compound, in [18], the “phosphorylation of the peptide as substrate of PKC-ε” value is listed as “excellent substrate”.

For the compound “Myristoyl-CLSPGLPRLLHLSRGLA [uPEP2(10–26)]”, the “inhibition of kinase activity of PKCη” value in assay [1] is listed as “weak inhibitory effects”.

On to “Myristoyl-MASRGALRRCLSPGLPR [uPEP2(1–17)]”, for which the “cell viability of MDA-MB-231” value in [9] is “partial inhibition”.

In the case of Myristoyl-MLLHLSRGLA [uPEP2(18–26)], the “cell viability of MCF-7” value in [8] was “less effective”. For the same compound, the “cell viability of MDA-MB-231” value in assay [9] is “less effective”. Besides, the “cell viability of U251 MG” value in assay [10] is “less effective”.

Take “Myristoyl-TRKRQRAMRRVHQING [η-PS, reference compound]”: the “inhibition of kinase activity of PKCη” value in [1] was “weak inhibitory effects”. In addition, in assay [8], the “cell viability of MCF-7” value was “less effective”. For the same compound, in assay [9], the “cell viability of MDA-MB-231” value is reported as “less effective”. The “cell viability of U251 MG” value in assay [10] was “less effective”.
